This note sets out measurements from PubChem BioAssay AID1381 (University of Pittsburgh Molecular Library Screening Center, 2008).

A short description of the assay: inhibitors of GR-EGFP nuclear translocation, primary screen, dynein cargo transport inhibitor project, imaging, high-content, 3617.4 mouse cells (AID 1381). Particulars: stimulated with dexamethasone, 1 µM. Put shortly: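 Medium: Induction medium lacking tetracycline, stripped serum | Probe or stimulus: 1.0 µM final dexamethasone stimulus | Schedule: 48 h induction, then 1 h compound, then 30 min agonist, 37 °C | Signal: Automated 10x imaging of fixed Hoechst-stained cells | Evaluation: Per-cell GR-EGFP intensity, nucleus versus surrounding cytoplasmic ring, well-averaged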

[1] abbreviates: measured here: cell count per field, at 20 µM.
[2] abbreviates: measured here: cytoplasmic GR-EGFP intensity, at 20 µM, stronger effect = higher value.
Setting [3] is: measured here: nuclear GR-EGFP intensity, at 20 µM, stronger effect = lower value.
Setting [4] is: measured here: cell count per field, at 50 µM.
Where [5] appears, read: measured here: cytoplasmic GR-EGFP intensity, at 50 µM, stronger effect = higher value.
The mark [6] stands for this setting: measured here: nuclear GR-EGFP intensity, at 50 µM, stronger effect = lower value.

The whole screen tested about 220,000 compounds, of which about 1,000 (0.45%) were called active.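 The calls were made as follows: active = plate z-score of nuclear minus cytoplasmic receptor signal below a set negative limit, without overly bright fluorescence or cell loss (cut at about -3.5 in these data, passing the limit was not always enough); inactive = the rest, inconclusive results apart.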 Shown is part of a subset that was picked to be rich in actives.

`N#CC1=C(N)Oc2c(sc3ccccc23)C1c1ccco1` (stereo unspecified): the z-score (at 20 µM, stronger effect = lower value) is -0.943 (inactive); the z-score under setting [1] was 0.511; the z-score under setting [2] stood at 0.878; the z-score under setting [3] was 0.0658.
As for `O=C(/C=C/Sc1ncn[nH]1)c1ccc(Cl)cc1`, the z-score was -3.98 (active) (at 20 µM, stronger effect = lower value); 0.0934 under setting [1]; 1.02 under setting [2]; -1.6 under setting [3].
Take `CCCSC(=S)NC1CCS(=O)(=O)C1` (stereo unspecified): the z-score runs as follows: (at 20 µM, stronger effect = lower value) -1.85 (inactive); under setting [1], 0.977; under setting [2], -0.0684; under setting [3], -0.34.
Regarding `C/C(CC(=O)Nc1cccc(C(F)(F)F)c1)=N\NC(=O)C(=O)NCC(C)C`, the z-score (at 20 µM, stronger effect = lower value) was -0.981 (inactive); the z-score under setting [1] is 0.594; the z-score under setting [2] was -0.237; the z-score under setting [3] is -0.369.
As for `CCCN(c1ccc(C)cc1)c1nc(=O)c2cccnc2s1`, the z-score is 0.0477 (inactive) (at 20 µM, stronger effect = lower value); 0.0213 under setting [1]; -0.295 under setting [2]; 0.0592 under setting [3].
Turning to `Cc1nc(-c2ccccc2)sc1C(=O)/C=C/c1ccccc1`, the z-score was -2.15 (inactive) (at 20 µM, stronger effect = lower value); 0.685 under setting [1]; -0.0664 under setting [2]; -0.902 under setting [3].
`O=C(NNS(=O)(=O)Cc1ccccc1)c1ccc([N+](=O)[O-])cc1`: the z-score runs as follows: (at 20 µM, stronger effect = lower value) -0.775 (inactive); under setting [1], 0.134; under setting [2], -0.751; under setting [3], -0.634.
Turning to `COC(=O)/C=C\C(=O)Nc1cccc([N+](=O)[O-])c1`, the z-score runs as follows: (at 20 µM, stronger effect = lower value) -4.05 (active); under setting [1], -0.741; under setting [2], 1.08; under setting [3], -2.26.
For `CCc1cccc(NC(=O)CCC(=O)O)c1`, the z-score was 0.674 (inactive) (at 20 µM, stronger effect = lower value); -0.0336 under setting [1]; -0.309 under setting [2]; -0.143 under setting [3].
In the same order, the values of `Nc1nnn(CC(=O)N/N=C/c2ccc(O)cc2)n1` are -0.272 (inactive), 0.973, -0.243 and 0.283.
In the same order, the values of `COc1ccc(CS(=O)/C(Cl)=C(/Cl)C(=O)Nc2ccc(OC)nc2)cc1` (stereo unspecified) are -5.17 (active), 0.13, 3.61 and -2.19.
In the same order, the values of `O=C(NCc1ccccc1)c1ccc(CNc2c(N3CCCC3)c(=O)c2=O)cc1` are 1.94 (inactive), -1.79, -0.175 and 1.39.
Turning to `CCOc1ccccc1N1CCN(C(=O)COc2ccc3c(C)cc(=O)oc3c2)CC1`, the z-score is 1.35 (inactive) (at 20 µM, stronger effect = lower value); -0.138 under setting [1]; -0.356 under setting [2]; 0.787 under setting [3].
Take `CN1CCN(C(=O)/C(=C\c2cccs2)NC(=O)c2cccs2)CC1`: the z-score was -0.757 (inactive) (at 20 µM, stronger effect = lower value); 1.17 under setting [1]; -0.214 under setting [2]; -0.212 under setting [3].
Turning to `COc1ccc(-n2cnc3cc(C(=O)NC4CCCC4)ccc32)cc1`, the z-score runs as follows: (at 20 µM, stronger effect = lower value) 0.728 (inactive); under setting [1], -0.477; under setting [2], -0.235; under setting [3], 0.5.
For `Fc1ccccc1/C=C1\CCCC2=C1Nc1ncnn1C2c1ccccc1F` (stereo unspecified), the z-score was -4.08 (active) (at 20 µM, stronger effect = lower value); 0.757 under setting [1]; 0.917 under setting [2]; -1.5 under setting [3].
In the case of `NNC(=O)c1ccc(Cl)cc1Cl`, the z-score (at 20 µM, stronger effect = lower value) is 0.203 (inactive); the z-score under setting [1] was found to be -0.823; the z-score under setting [2] was -0.243; the z-score under setting [3] is 0.206.
For the molecule `C/C(CC(=O)Nc1cccc(F)c1)=N\NC(=O)C(=O)NC1CCCCC1`, the z-score by setting is: (at 20 µM, stronger effect = lower value) -0.0686 (inactive); under setting [1], 0.185; under setting [2], -0.304; under setting [3], -0.00364.
`CCOC(=O)C1(S(=O)(=O)c2ccccc2)CCN(Cc2ccccc2)CC1`: the z-score (at 20 µM, stronger effect = lower value) is -0.25 (inactive); the z-score under setting [1] is 0.352; the z-score under setting [2] was -0.189; the z-score under setting [3] was determined as 0.556.
Consider `O=C(NCc1ccc(F)cc1)C(c1ccccc1)N(C(=O)c1csnn1)C1CC1` (stereo unspecified), for which the z-score was 2.29 (inactive) (at 20 µM, stronger effect = lower value); -1.97 under setting [1]; -0.277 under setting [2]; 0.843 under setting [3].
Take `CCn1c(SCC(=O)Nc2nc(C)cs2)nnc1C(C)NC(=O)c1ccccc1` (stereo unspecified): the z-score (at 20 µM, stronger effect = lower value) is 0.931 (inactive); the z-score under setting [1] was found to be -0.274; the z-score under setting [2] was -0.247; the z-score under setting [3] is -0.608.
The corresponding values for `O=C(CCl)Nc1ccc(Sc2ccc(NC(=O)CCl)cc2)cc1` are -2.59 (inactive), 0.102, 0.25 and -1.01.
On to `CCN(CC)S(=O)(=O)c1ccc2c3c(cccc13)C(=O)S2`, for which the z-score reads like this: (at 50 µM, stronger effect = lower value) -0.224 (inactive); under setting [4], 0.583; under setting [5], -0.26; under setting [6], -0.962.
Turning to `CC(=O)c1ccc(-c2nnc(CCC(=O)N(C)Cc3cnc4ccccn34)o2)s1`, the z-score by setting is: (at 20 µM, stronger effect = lower value) -0.0124 (inactive); under setting [1], -0.441; under setting [2], -0.212; under setting [3], 0.00751.
Turning to `CCOC(=O)c1cc2c(ccn2C)n1CC(=O)N1CCC(C)CC1`, the z-score runs as follows: (at 50 µM, stronger effect = lower value) -0.704 (inactive); under setting [4], 0.841; under setting [5], -0.262; under setting [6], -1.05.
As for `COc1ccc(C(=O)NCC(=O)N/N=C/c2ccc([N+](=O)[O-])o2)cc1OC`, the z-score is -4.33 (active) (at 20 µM, stronger effect = lower value); 0.928 under setting [1]; 0.52 under setting [2]; -1.68 under setting [3].
The corresponding values for `Cc1ccc2nc(C)c3c(c2c1)N(c1ccccc1)CC3` are -0.838 (inactive), 0.0751, -0.205 and -0.482.
As for `CCCn1c(SCC(=O)Nc2ccc(C)c(S(=O)(=O)N3CCOCC3)c2)n[nH]c1=O`, the z-score is 1.09 (inactive) (at 20 µM, stronger effect = lower value); 0.0169 under setting [1]; -0.261 under setting [2]; 0.257 under setting [3].
Take `COc1ccc(NC(=O)CN(Cc2ccccc2)S(C)(=O)=O)cc1OC`: the z-score reads like this: (at 20 µM, stronger effect = lower value) 0.347 (inactive); under setting [1], -0.496; under setting [2], 0.00823; under setting [3], 0.254.
For `COc1cc(/C=N\NC(=O)CNC(=O)c2cccc([N+](=O)[O-])c2)ccc1O`, the z-score runs as follows: (at 20 µM, stronger effect = lower value) 2.51 (inactive); under setting [1], -1.15; under setting [2], 0.0365; under setting [3], 1.56.
As to `CC(=O)NCC(=O)N1CCCC(C(=O)c2ccc3c4c(cccc24)CC3)C1` (stereo unspecified), the z-score is, setting by setting: (at 20 µM, stronger effect = lower value) 0.368 (inactive); under setting [1], -0.117; under setting [2], -0.201; under setting [3], 0.261.
On to `CCOC(=O)C(=CNc1cccc(C)n1)C(=O)OCC`, for which the z-score runs as follows: (at 20 µM, stronger effect = lower value) 0.995 (inactive); under setting [1], 0.752; under setting [2], -0.214; under setting [3], 0.879.
Turning to `C/C(=N\NC(=O)CSc1nc2ccccc2c(=O)n1-c1ccccc1C)c1cccs1`, the z-score is 0.968 (inactive) (at 20 µM, stronger effect = lower value); -0.667 under setting [1]; -0.231 under setting [2]; 0.554 under setting [3].
As to `O=c1[nH]c2ccccc2n2c(-c3ccccc3)nnc12`, the z-score (at 50 µM, stronger effect = lower value) was -4.53 (active); the z-score under setting [4] was determined as 0.378; the z-score under setting [5] is 0.89; the z-score under setting [6] was -2.64.
